Beta cell apopt = beta cell apoptosis inhibition; INS-1E cytokine-induced death, ATP luminescence, 48 h; percent of positive-control rescue, neutral wells zero; protection from apoptosis, % (concentration not given with the values); hit rate 0.8% among 300,000; AID 435005;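 active = Every replicate reaches about 75%, or at least half do and their mean reaches it too, limit read from the data; inconclusive = At least half of replicates reach the limit but their mean does not; inactive = Under half of replicates reach the limit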;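 note: 0% = cytokine-treated negative control wells and 100% = positive control rescue; higher means more ATP so stronger rescue from cytokine killing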
T cruzi repl = blocks replication of Trypanosoma cruzi; T. cruzi beta-gal in NIH3T3, luminescence, 90 h; inhibition, % (test concentration not listed); hit rate 1.4% among 300,000; AID 1885;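 active = mean inhibition across valid replicates above about 55%, limit read from the data; inconclusive = mean below that limit but half or more replicates reach it; inactive = mean below it, under half of replicates reach it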;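 note: signal also drops with host cell toxicity which is not excluded here; 0% = plate median of DMSO wells and 100% = zero luminescence signal; higher percent means less beta-gal luminescence so fewer parasites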
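System – NIH/3T3 host cells with β-galactosidase reporter T. cruzi · Doses – single 50 nL compound addition per well in DMSO · Reagent – 5000 T. cruzi trypomastigotes/well · Medium – Low-serum DMEM with 2% FBS · Timing – ≥90 h infection period, 3 h prior cell attachment · Evaluation – parasite load inhibition, % · Technique – GalScreen luminescence, 60 min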
HIF act = HIF pathway transcriptional activation; U2OS HRE-luciferase reporter, luminescence; normalized: DMSO 0%, desferrioxamine 100%; activation, % at 7.5 µM (by protocol); hit rate 0.32% among 300,000; AID 1910;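 active = mean activation of at least 10% of the iron chelator positive control signal, with at least half of replicates also reaching 10%; inconclusive = mean and replicate majority disagree about reaching 10%; inactive = mean and most replicates under 10%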
CSC inhib = blocks cancer stem cells. hit rate 1.1% among 300,000. inhibition, % at 7.5 µM. cancer stem cell-like cells viability, luminescence; in the data active = inhibition above about 75%; inconclusive = no clear call, values can overlap the other calls; tested in HMLE shEcad cells
PolyA inhibitor = yeast polyadenylation inhibition; S. cerevisiae SKY197-pL101 polyadenylation reporter, beta-gal luminescence; efflux-impaired pdr1/pdr3 knockout yeast; score 100 = 6 SD above DMSO; activity score, % at 12 µM; hit rate 0.02% among 300,000;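 active = lowest replicate activity score at least 50, where 100 means six control SD above control mean; inconclusive = lowest score under 50 but half or more replicates reach 50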;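 note: yeast exposed to compound for 9 h at 30 °C; higher score means more reporter readthrough which indicates perturbed polyadenylation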
Calb FLC = affects C. albicans growth with fluconazole; C. albicans CaCi-2 (fluconazole-resistant clinical isolate) + fluconazole, Alamar Blue growth, 48 h; growth inhibition, % (test concentration not listed); hit rate 0.57% among 300,000;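 active = growth inhibition above about 58% in most replicates, limit read from the data, passing the limit was not always enough; inconclusive = exactly half the replicates above a set limit; inactive = most replicates below a set limit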;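 note: all wells also contain fluconazole at 8 µg/ml as a sub-toxic cotreatment; 0% = median of DMSO wells and 100% = median of geldanamycin control wells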
* marks the source's active call; other numbers are inactive results; ? = inconclusive; nt = no result shown; + = active, no number. Only some compounds are listed: those with a hit (about 3.1% of all), similar ones and a draw of the others.

SMILES | Beta cell apopt | T cruzi repl | HIF act | CSC inhib | PolyA inhibitor | Calb FLC
CCCCC(=O)NC(c1ccccc1OC)c1ccc2cccnc2c1O (stereo unspecified) | 96* | 57* | 63* | 138* | -10 | 96*
Cc1ccc2c(c1)c1c(n2CC(O)CNC2CCCCC2)CCCC1 (stereo unspecified) | 21 | 44 | 0 | 77* | -19 | -14
CC(C)(CNc1ccc(C(F)(F)F)cc1[N+](=O)[O-])N1CCOCC1 | -1 | 8 | -1 | 15 | -4 | -15
Cc1cnc(NC(=O)CN2CCN(c3ccccn3)CC2)s1 | 79* | -26 | -1 | -6 | -4 | 5
CCN(C(=O)c1cc2c(=O)[nH]c3ccc(C)cc3c2s1)c1ccc(F)cc1 | 7 | 41 | 0 | nt | 0 | 15
O=[N+]([O-])c1ccc(N/N=C/c2sc(N3CCOCC3)nc2-c2ccccc2)c(S(=O)(=O)Nc2ccc(Cl)cc2)c1 | nt | 84* | 0 | nt | 17 | -4
COc1ccccc1-[n+]1c(C)cc(/C=C2\Sc3ccccc3N2C)cc1C | 110* | 56* | nt | 68 | -7 | -9
COc1ccc(OC)c2sc(N(CCCN(C)C)C(=O)CCS(=O)(=O)c3ccccc3)nc12 | nt | 59* | -1 | 57 | 5 | 6
CCn1nc(C)c(CNC(=O)Nc2ccccc2C(=O)OC)c1C | 3 | -7 | 0 | 41 | 24 | 6
Nc1nc(CN2CCN(c3ccccn3)CC2)nc(Nc2ccc(F)cc2)n1 | 2 | -11 | 0 | nt | 18 | 92*
CC1CCN(Cc2c(C(=O)N/N=C/c3cc(Cl)ccc3O)nnn2-c2nonc2N)CC1 | 88* | 61* | 40* | nt | 29 | ?
Cc1ccc(C)c(CNS(=O)(=O)c2ccc3c(c2)C(C)(C)C(=O)N3C)c1 | -3 | 0 | 12* | -5 | -1 | 3
CCN(CC)c1c([N+](=O)[O-])c(=O)n(C)c2ccccc12 | -1 | 27 | 0 | -4 | -7 | 0
COCC1CCN(Cc2cn[nH]c2-c2cc3ccccc3o2)C1 (stereo unspecified) | 2 | 69* | 0 | 26 | 15 | -7
COc1ccc(C(C)=NNC(=O)c2cccc(S(=O)(=O)N3CCCC3)c2)cc1 | -3 | nt | nt | -7 | nt | nt
O=C(Oc1c(Cl)cc(Cl)c2cccnc12)c1ccco1 | 91* | 68* | 0 | + | -57 | 101*
COCCCNC(=O)c1cc(Sc2nnc(C)s2)nc2ccccc12 | 2 | -1 | 0 | 7 | 7 | -1
CC1CCCCN1S(=O)(=O)c1ccc(C(=O)Nc2nnc(C3CC3)o2)cc1 (stereo unspecified) | -1 | -40 | 0 | 26 | 11 | -1
Cc1ccc(C(=O)COC(=O)c2cccc(NC(=O)c3ccc([N+](=O)[O-])cc3[N+](=O)[O-])c2)cc1 | 8 | 71* | 2 | 15 | -12 | 5
CCN1/C(=C/C=C/c2oc3ccc(-c4ccccc4)cc3[n+]2CC)Oc2ccc(-c3ccccc3)cc21 | 111* | 90* | -4 | 116* | -8 | 75*
O=[N+]([O-])c1c(NCCCO)cc(Sc2nc3ccccc3s2)c2nonc12 | 0 | 31 | 0 | -4 | 12 | 39
COc1ccc(/C=N/NC(=O)c2cccnc2)c(C(=O)O)c1OC | 2 | 4 | 0 | 5 | -4 | -2
Cc1ccc2cc(CCNS(=O)(=O)c3ccc(F)cc3)c(=O)[nH]c2c1C | -5 | -3 | 0 | -10 | -4 | -1
O=C(N/N=C/c1ccc(F)cc1)c1c(O)c2ccccc2[nH]c1=O | -2 | 2 | 0 | 4 | 60* | -3
CCc1ccc(NC(=O)c2cccnc2)cc1 | 27 | -17 | 1 | -11 | 1 | 5
SMILES | Beta cell apopt | T cruzi repl | HIF act | CSC inhib | PolyA inhibitor | Calb FLC
COc1cccc(OC)c1C(=O)Nc1cc(C)nn1-c1nc2ccccc2[nH]1 | 31 | 43 | 1 | 50 | -3 | 1
COCCn1ccc2c(OCC(=O)NCc3ccccc3)cccc2c1=O | nt | -10 | 2 | -6 | 17 | 1
COc1ccc(-[n+]2c(C)cc(/C=C3\Sc4ccccc4N3C)cc2C)cc1 | 116* | 43 | 0 | 56 | -15 | -6
CC1CN(Cc2c(O)ccc3c(=O)c(-c4ccccc4Cl)coc23)CC(C)O1 (stereo unspecified) | 4 | -3 | -20 | -8 | 1 | 13
O=C(COC(=O)Cc1ccc(S(=O)(=O)N2CCOCC2)s1)NCCc1ccccc1 | -3 | -3 | 0 | -21 | ? | 11
O=c1cc(CN2CCN(Cc3ccccc3)CC2)c2ccc(O)c(O)c2o1 | -3 | 51 | 2 | 23 | 6 | 88*

Screening data: PubChem BioAssay, Broad Institute
